Measurements from ChEMBL document CHEMBL1129452, “Phenethylthiazolylthiourea (PETT) compounds as a new class of HIV-1 reverse transcriptase inhibitors. 2. Synthesis and further structure-activity relationship studies of PETT analogs” (J Med Chem, 1996).

Tests used:
MT4 [1] = experiment: Inhibition of mutant type (Cys181) HIV-1 (IIIB) replication in MT-4 cells; assay type: functional; details: Homo sapiens, read-out: ED50 (the source's name)
Summary of the method: (§1)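 MT-4 cells (human T cell line) in RPMI 1640 with 10% fetal calf serum, penicillin and streptomycin, seeded at 2 × 10⁴ cells/well. Infected with 10-20 TCID₅₀ of mutant HIV-1 IIIB per well, with the compound added at different concentrations. Incubated at 37 °C in CO₂. Cell viability read by XTT dye at day 5 or 6. Activity taken as the reduction in viral cytopathic effect, given as ED₅₀. Mutants were raised by passage in stepwise increasing concentrations of non-nucleoside RT inhibitors.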

MT4 [2] = experiment: Inhibition of mutant type (Ile100) HIV-1 (IIIB) replication in MT-4 cells; assay type: functional; details: Homo sapiens, read-out: ED50 (the source's name); summary of the method: as §1
MT4 [3] = experiment: Tested for the inhibition of wild type HIV-1 (IIIB) replication in MT-4 cells; assay type: functional; details: Homo sapiens, read-out: ED50 (the source's name)
Summary of the method: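 MT-4 human T cells in RPMI 1640 with 10% fetal calf serum, penicillin and streptomycin, seeded at 2 × 10⁴ cells/well and infected with 10-20 TCID₅₀ HIV-1 IIIB per well. Compounds were added over a concentration range and cultures kept at 37 °C in CO₂. Viability was read by XTT at day 5 or 6, and activity was taken as reduction of viral cytopathic effect.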

MT4 [4] = experiment: Inhibition of HIV-1(IIIB) variants (Ile100/Asn103) in HIV-1 MT-4 cells; assay type: functional; details: Homo sapiens, read-out: ED50 (the source's name); summary of the method: as §1
MT4 [5] = experiment: Inhibition of HIV-1(IIIB) variants (Ile100/Cys 181) in HIV-1 MT-4 cells; assay type: functional; details: Homo sapiens, read-out: ED50 (the source's name); summary of the method: as §1
[6] = biological target: T1, Human immunodeficiency virus type 1 reverse transcriptase (Human immunodeficiency virus 1, UniProt Q72547); experiment: Tested for the inhibition of mutant type (Cys181) HIV-1 (IIIB) RT
[7] = biological target: T1, Human immunodeficiency virus type 1 reverse transcriptase; experiment: Tested for the inhibition of mutant type (Ile100) HIV-1 (IIIB) RT
[8] = biological target: T1, Human immunodeficiency virus type 1 reverse transcriptase; experiment: Tested for the inhibition of wild type HIV-1 (IIIB) RT
MT4 [9] = experiment: Inhibition of HIV-1(IIIB) variants (Ile100/Cys181 in HIV-1 MT-4 cells; assay type: functional; details: Homo sapiens, read-out: ED50 (the source's name); summary of the method: as §1

Structure (SMILES) | EC50 (MT4 [1]) [nM] | EC50 (MT4 [2]) [nM] | EC50 (MT4 [3]) [nM] | EC50 (MT4 [4]) [nM] | EC50 (MT4 [5]) [nM] | IC50 [6] [nM] | IC50 [7] [nM] | IC50 [8] [nM] | EC50 (MT4 [9]) [nM]
N#Cc1ccc(F)c(CC/N=C(\S)Nc2ccc(Cl)cn2)c1F | 50 | 800 | 6 | > 10000 | > 10000 | 90 | 400 | 9 | –
COc1ccc(F)c(F)c1CCNC(=S)Nc1ccc(Br)cn1 | 40 | 600 | 7 | > 10000 | – | 4 | 50 | 3 | > 10000
